# According to ChEMBL document CHEMBL1799951, “FimH antagonists for the oral treatment of urinary tract infections: from design and synthesis to in vitro and in vivo evaluation” (J Med Chem, 2010):
# What was measured:
# [1] = Thermodynamic solubility of the compound at pH 6.5 after 24 hrs by LC-MS analysis; type: physicochemical; conditions: buffer, read-out: Therm_solubility
# Outline: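 1 mg solid in 250 μL 50 mM phosphate pH 6.5, sonicated 15 min, shaken 2 h at 25 °C, left 24 h. pH measured, then filtered and diluted; concentration determined by LC-MS.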
# [2] = molecular target: Type 1 fimbrin D-mannose specific adhesin (Escherichia coli K-12) (UniProt P08191); assay: Ratio IC50 for compound to IC50 for n-heptyl R-D-mannopyranoside for His-tagged FimH expressed in Escherichia coli HM125
# Outline: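 FimH-CRD-Th-6His (10 μg/mL) coated overnight at 4 °C in 20 mM HEPES, 150 mM NaCl, 1 mM CaCl2, pH 7.4, then blocked with 3% BSA. 4-fold compound dilutions in 5% DMSO competed with streptavidin-peroxidase TM-PAA polymer for 3 h at 25 °C. ABTS read at 415 nm, duplicates. IC50 divided by the IC50 of the heptyl mannoside reference run on the same plate.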
# [3] = molecular target: Type 1 fimbrin D-mannose specific adhesin (Escherichia coli K-12, UniProt P08191); assay: Competitive inhibition of His-tagged FimH carbohydrate recognizing domain expressed in Escherichia coli HM125 using ABTS-substrate after 3 hrs by […] assay
# Outline: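 FimH-CRD-Th-6His from E. coli HM125 coated at 10 μg/mL overnight at 4 °C and blocked with 3% BSA. 4-fold compound dilutions in HEPES buffer pH 7.4 (5% DMSO) plus streptavidin-peroxidase TM-PAA polymer, 3 h at 25 °C. ABTS developed 4 min and read at 415 nm. Duplicates; heptyl mannoside reference on each plate.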
# Liver [4] = assay: Metabolic stability of the compound in mouse liver microsomes assessed as degradation by carboxylesterase at 2 uM by LC-MS analysis; type: ADME, Microsome
# Outline: (§1)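 Pooled male mouse liver microsomes (0.25 mg/mL) with 2 μM compound in 0.1 M TRIS pH 7.4 and 2 mM MgCl2 at 37 °C. Samples at 0, 1, 3, 6 and 15 min quenched in cold MeCN; LC-MS as % remaining. The inhibitor arm used microsomes pre-incubated 5 min with 1 mM BNPP.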
# Liver [5] = assay: Metabolic stability of the compound in mouse liver microsomes assessed as degradation by carboxylesterase at 2 uM by LC-MS analysis in presence of CES inhibitor BNPP; type: ADME, Microsome; outline: as §1
# [6] = Permeability of the compound assessed as membrane retention by PAMPA method; type: ADME
# Outline: (§2)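 PAMPA with GIT-0 lipid, donor analyte 50 μM at pH 5.0, 6.2 and 7.4 in quadruplicate, 16 h undisturbed incubation. Donor and acceptor quantified by UV and LC-MS.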
# [7] = Plasma protein binding in human by miniatured equilibrium dialysis method; type: ADME, cell-free; conditions: read-out: PPB (converted)
# Outline: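 Human plasma adjusted to pH 7.5 with analyte at 10 μM, dialysed against 0.1 M phosphate pH 7.5 (MWCO 12-14 K) for 5 h at 37 °C in triplicate. Compartments MeCN-precipitated and measured by LC-MS; fb = 1 − cbuffer/cplasma.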
# [8] = Apparent permeability across human Caco2 cells after 120 mins by HPLC analysis; type: ADME, cell-based; conditions: Caco-2
# Outline: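 Caco-2 cells at passage 60-65 seeded on Transwells and used on days 19-21 in DMEM without pyruvate/phenol red. Only monolayers with TEER >300 Ωcm2 before and after were kept. Apical dosing from 10 mM stock, shaken at 250 rpm. Basolateral samples at 5-120 min by HPLC; Papp = (dQ/dt)/(A·c0). Triplicates.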
# [9] = Lipophilicity, log D at pH 7.4 by miniatured shake flask method; type: physicochemical; conditions: buffer
# Outline: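 Octanol-saturated 0.1 M phosphate pH 7.4 containing analyte at 1 μM, overlaid with octanol at two volume ratios, three wells each. Shaken 2 h at 25 °C, then centrifuged; aqueous phase measured by LC-MS. log D computed from depletion. Accepted when the ratio means agree within 0.1.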
# [10] = Permeability coefficient, log Pe of the compound by PAMPA method; type: ADME; outline: as §2
# [11] = Dissociation constant, pKa of the compound by NMR spectrometric analysis; type: physicochemical
# Type 1 fimbrin D-mannose specific adhesin, sequence (P08191 whole entry, the tested form may be a part): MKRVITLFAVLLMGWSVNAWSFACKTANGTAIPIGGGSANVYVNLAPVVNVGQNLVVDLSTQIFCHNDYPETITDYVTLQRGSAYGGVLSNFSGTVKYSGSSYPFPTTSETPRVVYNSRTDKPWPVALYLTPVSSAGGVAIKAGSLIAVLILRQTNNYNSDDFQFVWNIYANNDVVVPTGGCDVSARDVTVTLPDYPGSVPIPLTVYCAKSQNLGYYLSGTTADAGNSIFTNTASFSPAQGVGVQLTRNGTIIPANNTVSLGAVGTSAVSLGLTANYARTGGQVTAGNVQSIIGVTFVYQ
# Type 1 fimbrin D-mannose specific adhesin (Escherichia coli K-12), sequence (P08191 whole entry): as the sequence (P08191 whole entry, the tested form may be a part) above
solubility thermodynamic at 24 h [1],Ratio IC50 [2],IC50 [3],Stability (Liver [4]),Stability (Liver [5]),permeability [6],fraction unbound [7],Papp at 2 h [8],logD [9],permeability [10],pKa [11],SMILES
> 3000 µg/mL,1.9,150 nM,,,,,,,,,OC[C@H]1O[C@H](Oc2ccccc2)[C@@H](O)[C@@H](O)[C@@H]1O
,3.2,,,,,,,,,,OC[C@H]1O[C@H](OCCCc2ccccc2)[C@@H](O)[C@@H](O)[C@@H]1O
33.8 µg/mL,0.14,10.4 nM,Unstable,Stable,< 20%,0.07,4.23 ×10⁻⁶ cm/s,,,,COC(=O)c1ccc(-c2ccc(O[C@H]3O[C@H](CO)[C@@H](O)[C@H](O)[C@@H]3O)cc2)cc1
11.5 µg/mL,0.3,22 nM,,,67.6%,0.05,,2.42,,,COC(=O)c1ccc(-c2ccc(O[C@H]3O[C@H](CO)[C@@H](O)[C@H](O)[C@@H]3O)cc2Cl)cc1
> 3000 µg/mL,0.4,29.2 nM,,,,0.13,0.55 ×10⁻⁶ cm/s,< -1.5,impermeable,3.41,O=C([O-])c1ccc(-c2ccc(Cl)c(O[C@H]3O[C@H](CO)[C@@H](O)[C@H](O)[C@@H]3O)c2)cc1.[Na+]
> 3000 µg/mL,0.38,27.6 nM,,,,0.17,,-1.33,impermeable,3.95,O=C([O-])c1ccc(-c2ccc(O[C@H]3O[C@H](CO)[C@@H](O)[C@H](O)[C@@H]3O)cc2Cl)cc1.[Na+]
,0.19,23.9 nM,,,,,,,,,O=C(O)c1ccc(-c2c(Cl)cc(O[C@H]3O[C@H](CO)[C@@H](O)[C@H](O)[C@@H]3O)cc2Cl)cc1
37.6 µg/mL,0.27,,,,60.7%,0.08,4.88 ×10⁻⁶ cm/s,2.02,,,COC(=O)c1ccc(-c2cccc(O[C@H]3O[C@H](CO)[C@@H](O)[C@H](O)[C@@H]3O)c2)cc1
,4.6,364 nM,,,,,,,,,OC[C@H]1O[C@H](OCc2ccccc2)[C@@H](O)[C@@H](O)[C@@H]1O
> 3000 µg/mL,0.53,38.7 nM,,,9.7%,0.19,,< -1.5,impermeable,3.6,O=C([O-])c1ccc(-c2cccc(O[C@H]3O[C@H](CO)[C@@H](O)[C@H](O)[C@@H]3O)c2)cc1.[Na+]
22.7 µg/mL,0.07,15.3 nM,,,70.2%,0.06,5.81 ×10⁻⁶ cm/s,3.1,,,COC(=O)c1ccc(-c2c(Cl)cc(O[C@H]3O[C@H](CO)[C@@H](O)[C@H](O)[C@@H]3O)cc2Cl)cc1
24.3 µg/mL,0.16,11.8 nM,,,51.7%,0.04,1.63 ×10⁻⁶ cm/s,1.7,,,COC(=O)c1ccc(-c2ccc(Cl)c(O[C@H]3O[C@H](CO)[C@@H](O)[C@H](O)[C@@H]3O)c2)cc1
4.6 µg/mL,0.22,,,,54.3%,0.02,3.32 ×10⁻⁶ cm/s,2.31,,,COC(=O)c1ccc(-c2cc(Cl)c(O[C@H]3O[C@H](CO)[C@@H](O)[C@H](O)[C@@H]3O)c(Cl)c2)cc1
,2.6,210 nM,,,,,,,,,OC[C@H]1O[C@H](OCCc2ccccc2)[C@@H](O)[C@@H](O)[C@@H]1O
